Rows were chosen to be rich in hits. Some 2.1% of all compounds tested hit in one or more screens of this group.
CHRM5 agonist – CHRM5 agonism in calcium assay; P08912; CHO-K1 hM5 cells, Fluo-8 calcium fluorescence; 0% DMSO wells, 100% maximal acetylcholine response; activation, % at 3 µM; actives 0.19% (n = 360,000);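 active means activation above the run's mean over test compounds plus 3 SD, cut at about 23% in these data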;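 further: signal is peak over basal fluorescence ratio across the kinetic read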
CHRM5 antagonist – blocks acetylcholine activation of human M5 receptor | actives 0.59% (n = 360,000) | CHO-hM5 cells, Fluo-8 calcium fluorescence, ACh EC80 | P08912 | inhibition, % at 3 µM;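 active means inhibition above a per-plate cutoff, the mean of that plate's test compounds plus 3 SD, cut at about 27% in these data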;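 further: 0% = acetylcholine EC80 with DMSO and 100% = DMSO without agonist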
CHRM1 antagonist – human CHRM1 antagonism; inhibition, % at 3 µM; AID 588852; P11229; CHO-K1 hM1, Fluo-8 calcium fluorescence, ACh EC80 antagonist; actives 1.3% (n = 360,000);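 active means percent inhibition above its own plate's cutoff, namely the mean of that plate's compound wells plus 3 SD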;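 further: peak over basal fluorescence ratio during 140 s after agonist addition; 0% = ACh EC80 plus DMSO and 100% = DMSO alone without agonist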
Target sequence (P11229 whole entry, looked up): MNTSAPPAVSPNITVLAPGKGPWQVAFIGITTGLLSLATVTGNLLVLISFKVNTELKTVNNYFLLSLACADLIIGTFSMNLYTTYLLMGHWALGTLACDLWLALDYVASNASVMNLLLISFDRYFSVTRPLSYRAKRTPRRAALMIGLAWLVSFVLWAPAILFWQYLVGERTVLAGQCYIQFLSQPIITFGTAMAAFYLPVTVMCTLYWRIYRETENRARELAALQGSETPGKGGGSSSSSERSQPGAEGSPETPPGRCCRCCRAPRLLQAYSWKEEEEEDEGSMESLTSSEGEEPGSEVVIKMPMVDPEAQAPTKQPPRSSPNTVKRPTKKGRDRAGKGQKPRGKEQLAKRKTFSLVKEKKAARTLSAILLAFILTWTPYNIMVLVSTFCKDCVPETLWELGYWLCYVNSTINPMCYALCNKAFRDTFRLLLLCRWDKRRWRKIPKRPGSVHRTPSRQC
M5 PAM – potentiates acetylcholine response at human M5 receptor; actives 0.3% (n = 360,000); P08912; CHO-K1 hM5, Fluo-8 calcium, ACh EC20 PAM; 0% = ACh EC20, 100% = ACh EC100; activation, % at 3 µM;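 active means activation above the run cutoff, the mean activation of all test compounds plus 3 SD, cut at about 18% in these data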
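system = human M5 receptor in CHO-K1 cells | reagent = EC20 acetylcholine as agonist stimulus | compound dosing = single-point, 3 µM nominal | incubation = Fluo-8 loading 80 min at 37 °C plus 30 min room temperature | detection = Fluo-8 calcium dye fluorescence, kinetic read | benchmarks = low control EC20 acetylcholine (0%), high control EC100 acetylcholine (100%)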
M1 ag – activates human CHRM1 receptor | CHO-K1 hM1, Fluo-8 calcium fluorescence, agonist mode; 0% DMSO, 100% acetylcholine EC100 | P11229 | actives 0.33% (n = 360,000) | activation, % at 3 µM;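 active means activation above the run's mean compound activation plus 3 SD, cut at about 16% in these data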;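 further: peak over basal fluorescence ratio within a 140 s kinetic read after compound addition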
M1 PAM – potentiates human M1 receptor response to acetylcholine | P11229 | CHO-K1 hM1, Fluo-8 calcium fluorescence, ACh EC20; 0% = ACh EC20, 100% = maximal ACh | activation, % at 3 µM | actives 0.088% (n = 360,000) | AID 588819; in the data active means activation above about 19%, passing the limit was not always enough
The depositor's hits bear a star.

SMILES | CHRM5 agonist | CHRM5 antagonist | CHRM1 antagonist | M5 PAM | M1 ag | M1 PAM
Cc1noc(C)c1S(=O)(=O)Nc1ccc(C(=O)N2CCc3ccccc3C2)cc1 | -2 | -18 | -28 | 20* | -1 | 8
COC(=O)c1ccc(-c2noc(CN3CCCCC3c3nccn3C)n2)cc1 (configuration not stated) | -10 | 13 | 35* | -16 | -14 | -34
CS(=O)(=O)N1CCN(c2ccccc2NC(=S)NC(=O)c2ccccc2[N+](=O)[O-])CC1 | 4 | 16 | 29* | -18 | -1 | -25
CN(C)c1ccc(/C=C/C(=O)c2ccc(O)cc2)cc1 | 229* | 50* | 30 | -40 | 53* | -18
CC(NCC(O)COc1ccc(Br)cc1)c1ccccc1 (configuration not stated) | -3 | 23 | 75* | -3 | 1 | -3
Cc1cccc(NC(=S)NCc2ccco2)c1C | -5 | 12 | -3 | -3 | -6 | 6
Cc1ccnc(NS(=O)(=O)c2ccc(NC(=O)c3ccc(S(=O)(=O)N4CCCC4)cc3)cc2)n1 | 1 | -14 | -2 | 19* | -7 | 6
CN1CCN(/C=N/c2c(C#N)cnn2-c2ccccc2)CC1 | -12 | 8 | 30* | -20 | -3 | -13
Cc1onc(-c2ccccc2)c1C(=O)Nc1ccnn1C1CCCCC1 | -6 | 0 | -5 | 10 | -1 | 10
COc1cccc(NC(=O)Nc2nc(SC)ns2)c1 | 13 | 18 | 6 | -11 | 6 | 0
COc1ccc(NCc2ccc(OC)c(Cn3ccnc3)c2)c(OC)c1 | -4 | 5 | 34* | -12 | -9 | -22
CCOC(=O)Cn1c(=O)oc2cc(S(=O)(=O)NCCc3ccc(C)cc3)ccc21 | 3 | 5 | -10 | -6 | 4 | 3
CCSc1nnc(NC(=O)Cc2ccc(OC)c(OC)c2)s1 | -1 | 9 | -2 | 1 | -2 | 3
Cc1ccc(NC(=O)CN2C(=O)NC3(CCCc4ccccc43)C2=O)cc1S(=O)(=O)N1CCOCC1 (configuration not stated) | -9 | 100* | 16 | -20 | -6 | -15
CCOC(=O)c1ccccc1NC(=O)Cc1c(C(=O)O)n(C)c2ccccc12 | -2 | 8 | 4 | -5 | -5 | 0
CS(=O)(=O)N(CC(=O)NC1CCCC1)c1ccc2c(c1)OCCO2 | 1 | 2 | 35* | -2 | -2 | -21
C=CCc1cccc2cc(C(=O)NCc3cccnc3)c(=O)oc12 | -7 | 3 | 36* | -12 | -15 | -33
COc1ccc(S(=O)(=O)N2CCOc3ccccc32)cc1 | -7 | 2 | -5 | -3 | -6 | -2
Cc1ccc(OCCCCN2CCCCC2)c(C)c1 | -19 | -16 | -16 | 10 | -10 | 5
COc1ccc(C(=O)NNC(=S)NC(=O)C(C)(C)C)cc1 | 27* | 12 | 29 | -19 | 77* | -24
CN(C)CCC#CC(O)(c1ccccc1)c1ccccc1 | -9 | 38* | 65* | -19 | -8 | -25
Cc1cc(Cl)ccc1C(=O)C1CCCN(C(=O)CCn2cncn2)C1 (configuration not stated) | -4 | 1 | -21 | -5 | 0 | 7
CCOc1ccc(NC(=O)CN2C(=O)NC3(CCCCCC3)C2=O)cc1 | 1 | 7 | 1 | -1 | -3 | 0
CC(C)COC(=O)NCCCOC(=O)Nc1ccccc1 | -1 | 1 | -1 | 0 | -3 | 5
